# Source: PubChem BioAssay AID602285 (Broad Institute, 2012)
# Activity calls are given as the source filed them.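 The calls were made as follows: active = AC50 at or below twice the top valid dose for that sample, with falling signal; inconclusive = flat curve with inhibition of 30 to 70%, or poor fit; inactive = activity in the wrong direction, plus the rest.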
# Target: Scavenger receptor class B member 1 (Mus musculus) (UniProt Q61009)
# Assay: SR-BI mediated DiI-HDL lipid uptake blockers – ldlA[mSR-BI] CHO cells, fluorescence plate reader, dry powder, set 8, dose response (AID 602285)
# Details: 3 h
# Procedure, shortened: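 Test system: CHO ldlA cells overexpressing mouse SR-BI | Compound dosing: Pin-transferred compounds, dose series | Technique: Washed-cell DiI fluorescence, ex 550/em 595 nm | Schedule: Overnight cell plating, then 3 h compound and DiI-HDL exposure at 37 °C | Probe or stimulus: DiI-labelled HDL, 10 µg protein/mL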
# Sequence of Scavenger receptor class B member 1 (Mus musculus) (Q61009 whole entry, looked up): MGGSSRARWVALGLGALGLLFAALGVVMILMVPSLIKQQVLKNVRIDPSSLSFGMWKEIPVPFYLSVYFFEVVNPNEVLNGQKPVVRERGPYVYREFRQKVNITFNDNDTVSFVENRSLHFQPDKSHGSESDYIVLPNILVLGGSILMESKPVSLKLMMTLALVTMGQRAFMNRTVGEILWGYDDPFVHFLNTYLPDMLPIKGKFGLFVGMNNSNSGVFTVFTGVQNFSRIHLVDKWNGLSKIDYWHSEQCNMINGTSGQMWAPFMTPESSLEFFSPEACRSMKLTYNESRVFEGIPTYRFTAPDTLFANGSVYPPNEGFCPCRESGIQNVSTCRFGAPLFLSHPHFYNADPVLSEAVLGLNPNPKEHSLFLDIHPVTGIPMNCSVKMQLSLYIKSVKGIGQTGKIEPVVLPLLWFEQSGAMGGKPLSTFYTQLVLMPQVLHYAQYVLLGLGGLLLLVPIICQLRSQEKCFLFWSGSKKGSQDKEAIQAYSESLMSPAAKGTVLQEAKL
row,AC50,Structure (SMILES)
1,11800 nM,C[C@@H]1CN([C@H](C)CO)C(=O)c2cc(NC(=O)Cc3cn(C)c4ccccc34)ccc2O[C@H]1CN(C)Cc1ccc(C(=O)O)cc1
2,6970 nM,Cc1noc(C)c1NC(=O)N(C)C[C@@H]1Oc2ccc(NC(=O)Cc3cn(C)c4ccccc34)cc2C(=O)N([C@H](C)CO)C[C@H]1C
3,> 70000 nM (inactive),C[C@H](CO)N1C[C@H](C)[C@H](CN(C)C)Oc2c(NS(C)(=O)=O)cccc2C1=O
4,304 nM,COc1ccc(NC(=O)Nc2ccc3c(c2)C(=O)N([C@H](C)CO)C[C@@H](C)[C@H](CN(C)S(=O)(=O)c2ccc(Cl)cc2)O3)cc1
5,2690 nM,COc1ccc(S(=O)(=O)Nc2ccc3c(c2)C(=O)N([C@H](C)CO)C[C@@H](C)[C@H](CN(C)S(=O)(=O)c2ccc(Cl)cc2)O3)cc1
6,123 nM,CC(C)NC(=O)Nc1ccc2c(c1)C(=O)N([C@H](C)CO)C[C@@H](C)[C@H](CN(C)S(=O)(=O)c1ccc(Cl)cc1)O2
7,22300 nM,C[C@@H]1CN([C@@H](C)CO)C(=O)Cc2cc(NS(C)(=O)=O)ccc2O[C@@H]1CN(C)Cc1ccc(C(F)(F)F)cc1
8,< 15 nM,COc1cc(OC)cc(C(=O)Nc2nc(-c3ccc4c(c3)CCN4C(=O)CN3CCOCC3)cs2)c1
9,30.4 nM,C[C@@H]1CN([C@H](C)CO)C(=O)c2cc(NC(=O)C3CCCCC3)ccc2O[C@H]1CN(C)S(=O)(=O)c1ccc(Cl)cc1
10,628 nM,C[C@@H]1CN([C@H](C)CO)C(=O)c2cc(N(C)C)ccc2O[C@H]1CN(C)S(=O)(=O)c1ccc(Cl)cc1
11,210 nM,Cc1ccc(S(=O)(=O)N(C)C[C@@H]2Oc3ccc(NC(=O)Cc4cn(C)c5ccccc45)cc3C(=O)N([C@H](C)CO)C[C@H]2C)cc1
12,2180 nM,C[C@@H]1CN([C@H](C)CO)C(=O)c2cc(NC(=O)Cc3cn(C)c4ccccc34)ccc2O[C@H]1CN(C)C(=O)Nc1ccc(C(F)(F)F)cc1
13,10000 nM,C[C@@H]1CN([C@@H](C)CO)C(=O)c2cc(NC(=O)Cc3cn(C)c4ccccc34)ccc2O[C@@H]1CN(C)S(=O)(=O)c1ccc(Cl)cc1
14,354 nM,C[C@@H]1CN([C@H](C)CO)C(=O)c2cc(NC(=O)NC3CCCCC3)ccc2O[C@H]1CN(C)S(=O)(=O)c1ccc(Cl)cc1
15,> 70000 nM (inactive),COc1ccc(CN(C)C[C@@H]2Oc3ccc(NC(=O)CCCN(C)C)cc3C(=O)N([C@H](C)CO)C[C@H]2C)cc1
16,165 nM,C[C@@H]1CN([C@H](C)CO)C(=O)c2cc(NC(=O)Nc3cccc4ccccc34)ccc2O[C@H]1CN(C)S(=O)(=O)c1ccc(Cl)cc1
17,297 nM,Cc1noc(C)c1S(=O)(=O)Nc1ccc2c(c1)C(=O)N([C@H](C)CO)C[C@@H](C)[C@H](CN(C)S(=O)(=O)c1ccc(Cl)cc1)O2
18,> 70000 nM (inactive),C[C@@H]1CN([C@@H](C)CO)C(=O)Cc2cc(NC(=O)CCCN(C)C)ccc2O[C@H]1CN(C)Cc1ccncc1
19,2550 nM,COc1ccc(CN(C)C[C@@H]2Oc3ccc(NC(=O)Cc4cn(C)c5ccccc45)cc3C(=O)N([C@H](C)CO)C[C@H]2C)cc1
20,2010 nM,COc1ccc(S(=O)(=O)N(C)C[C@@H]2Oc3ccc(NC(=O)Cc4cn(C)c5ccccc45)cc3C(=O)N([C@H](C)CO)C[C@H]2C)cc1
21,> 70000 nM (inactive),CO[C@H]1CN(C)C(=O)c2cc(NC(=O)c3ccccc3F)ccc2OC[C@@H](C)N(C(C)=O)C[C@@H]1C
22,912 nM,C[C@@H]1CN([C@@H](C)CO)C(=O)c2cc(NC(=O)Cc3cn(C)c4ccccc34)ccc2O[C@H]1CN(C)S(=O)(=O)c1ccc(Cl)cc1
23,3390 nM,C[C@@H]1CN([C@H](C)CO)C(=O)c2cc(NS(=O)(=O)c3cn(C)cn3)ccc2O[C@H]1CN(C)S(=O)(=O)c1ccc(Cl)cc1
24,856 nM,C[C@@H]1CN([C@H](C)CO)C(=O)c2cc(NC(=O)Nc3ccc4c(c3)OCO4)ccc2O[C@H]1CN(C)S(=O)(=O)c1ccc(Cl)cc1

# Same assay, conditions: 3 h, at 35 µM (top of the series)
row,"activity change, negative = inhibition",Structure (SMILES)
1,inactive,C[C@H](CO)N1C[C@H](C)[C@H](CN(C)S(=O)(=O)c2ccc(Cl)cc2)Oc2ccc(NC(=O)Cc3cn(C)c4ccccc34)cc2C1=O
2,inactive,C[C@@H]1CN([C@H](C)CN(C)C)C(=O)c2cc(NC(=O)Cc3cn(C)c4ccccc34)ccc2O[C@H]1CN(C)S(=O)(=O)c1ccc(Cl)cc1
3,inactive,CO[C@@H]1CN(C)C(=O)c2ccc(NC(=O)C3CC3)cc2OC[C@@H](C)N(Cc2ccncc2)C[C@H]1C
4,inactive,C[C@@H]1CN([C@H](C)CO)C(=O)c2cc(NC(=O)Nc3ccccc3)ccc2O[C@H]1CN(C)S(=O)(=O)c1ccc(Cl)cc1
